Most compounds without a hit are left out; they make up all but 1.4% or so of the library.
ERp5 block: blocks human ERp5 reductase activity on insulin | inhibition, % at 9.99 µM | Q15084 | ERp5 insulin aggregation, absorbance 650 nm, 90 min | hit rate 0.05% among 350,000 | AID 651711;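 active = mean replicate inhibition above about 25%, with every replicate also reaching it, limit read from the data, passing the limit was not always enough; inconclusive = only one of those two criteria met; inactive = neither criterion met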
Target sequence (Q15084 whole entry, looked up): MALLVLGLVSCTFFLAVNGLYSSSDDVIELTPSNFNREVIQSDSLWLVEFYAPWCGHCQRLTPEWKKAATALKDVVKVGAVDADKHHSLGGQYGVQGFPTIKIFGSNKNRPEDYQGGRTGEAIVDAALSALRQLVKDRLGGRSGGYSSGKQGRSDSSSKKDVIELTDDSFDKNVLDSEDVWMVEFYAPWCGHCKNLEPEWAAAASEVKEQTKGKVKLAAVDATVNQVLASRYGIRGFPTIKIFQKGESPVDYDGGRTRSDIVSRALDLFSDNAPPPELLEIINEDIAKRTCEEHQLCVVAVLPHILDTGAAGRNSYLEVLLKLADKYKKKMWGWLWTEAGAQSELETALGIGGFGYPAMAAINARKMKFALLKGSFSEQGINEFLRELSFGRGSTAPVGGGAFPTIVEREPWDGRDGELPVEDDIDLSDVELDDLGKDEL
PDI turbidity: inhibitors of human protein disulfide isomerase. AID 588391. P07237. PDI insulin aggregation turbidity, A650, 90 min. hit rate 0.052% among 350,000. inhibition, % at 10 µM;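 active = mean inhibition across replicates of 30% or more, whatever share of single replicates reach that level; inconclusive = mean inhibition below 30% while every single replicate reaches 30%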
FN deposition inh: fibronectin deposition inhibition; AID 743247; AH1F fibroblasts, Alexa488-fibronectin deposition fluorescence, overnight; hit rate 0.086% among 350,000; inhibition, % at 12.6 µM;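 active = mean inhibition across replicates of 30% or more, regardless of how many single replicates reach that level; inconclusive = mean under 30% yet at least half of replicates reach 30%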;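 note: positive control wells lacked labelled fibronectin entirely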
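Assay system: AH1F fibroblasts / Quantity: 10000 cells per well / Medium: DMEM plus 2% serum, read in PBS / Reagent: labelled fibronectin 24 nM / Dosing: single dose, pinned / Times: 1 h cell attachment, overnight exposure to compound and label / Signal: fluorescence, ex 485 nm, em 525 nm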
HIV Env fusion: HIV envelope-mediated fusion inhibition; HeLa-JRFL Env/CEM21 cell fusion, luciferase; inhibition, % at 12.3 µM; hit rate 1.1% among 360,000;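 active = mean replicate inhibition score of at least 50 and every replicate individually at or above 50; inconclusive = only one of the two criteria met; inactive = mean below 50 and not all replicates reaching 50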;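 note: 0% = plate neutral controls and 100% = maraviroc near 300 nM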
GSIS activator: primary screen for activators of insulin secretion dependent on glucose, INS-1E cells, GLuc reporter luminescence; INS-1E GLuc reporter insulin secretion, 2-3 h; activation, % at 16.6 µM; hit rate 0.61% among 370,000; AID 743287;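 active = lowest replicate activation of at least 40%, so every replicate reaches that level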;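 note: 0% = median of neutral control wells and 100% = median of IBMX positive control wells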
Starred values were filed as active, the others as inactive; i = inactive; ? = inconclusive; . = no result shown; ! = not confirmed by another sample; [ ] = another dose, or the depositor's remark.

SMILES	ERp5 block	PDI turbidity	FN deposition inh	HIV Env fusion	GSIS activator
Cc1noc(C)c1NC(=O)Nc1ccc2c(c1)CC(=O)N([C@H](C)CO)C[C@H](C)[C@@H](CN(C)S(=O)(=O)c1ccccc1)O2	12	.	.	-9[16.7 µM]	9
COCC(=O)N1[C@H](C#N)[C@H](c2ccccc2)[C@@H]1CO	-1	.	3	-24[16.7 µM]	-3
CC1CCN(c2ccccc2NC(=O)c2cc([N+](=O)[O-])ccc2N2CCOCC2)CC1	0	0	9	60*	3
C[C@@H]1CN([C@H](C)CO)C(=O)c2cc(C#CC(C)(C)O)cnc2O[C@H]1CN(C)C(=O)C1CCC1	14	.	.	-12[16.7 µM]	5
COc1ccc(NC(=O)Nc2ccc3c(c2)C(=O)N([C@H](C)CO)C[C@H](C)[C@@H](CN(C)C(=O)C2CCCCC2)OCCCC[C@@H](C)O3)cc1	1	.	.	7[16.7 µM]	-15
NC(=O)C1CCN(C(=O)CCNS(=O)(=O)c2ccccc2F)CC1	5	0	.	.	48*
C[C@H](CO)N1C[C@H](C)[C@H](CN(C)Cc2ccccc2)OCCCC[C@H](C)Oc2ccc(NC(=O)Nc3ccccc3)cc2C1=O	0	.	5	75*[16.7 µM]	4
O=C1CN(S(=O)(=O)c2ccccc2)C[C@H]2[C@H](c3ccc(Br)cc3)[C@@H](CO)N12	1	.	.	.	-12
Cc1noc(C)c1NC(=O)N(C)C[C@H]1Oc2ccc(NC(=O)Nc3ccccc3)cc2C(=O)N([C@H](C)CO)C[C@H]1C	7	.	.	-1[16.7 µM]	16
COc1cccc(S(=O)(=O)N(C)C[C@H]2Oc3cc(C4=CCCCC4)ccc3S(=O)(=O)N([C@H](C)CO)C[C@H]2C)c1	.	.	.	69*[16.7 µM]	-23
COC(=O)c1cc2c(c3c4cc(OC)ccc4n(S(=O)(=O)c4ccccc4)c13)C(=O)N(Cc1ccc(C(F)(F)F)cc1)C2	1	.	4	96*	13
Cc1ccc2c(c1)C=CC(C#N)N2C(=O)c1ccccc1 (stereo not given)	2	-6	0	35	50*
C[C@@H]1CN([C@H](C)CO)C(=O)c2cccc(NC(=O)Nc3ccc4c(c3)OCO4)c2O[C@H]1CN(C)Cc1ccc(Oc2ccccc2)cc1	32*	.	.	.	-10
O=C(C[C@H]1CC[C@@H]2NC[C@H](O)COC[C@H]2O1)NC1Cc2ccccc2C1	0	.	-24	5[16.7 µM]	4
COc1ccc(-c2ccc3n(c2=O)C[C@@H]2[C@@H](CO)[C@H](C(=O)N4CCN(C)CC4)N[C@H]32)cc1	11	.	.	.	1
O=C(Nc1ccc(OCC(F)(F)C(F)F)c(C(F)(F)F)c1)c1ccc(Cl)cc1	.	1	-7	69*	.
CCCNC(=O)Nc1ccc2c(c1)OC[C@@H](C)N(CCC)C[C@H](C)[C@H](OC)CN(C)C2=O	6	.	3	-22[16.7 µM]	-8
Cc1ccc(S(=O)(=O)N2C[C@H]3C(=O)C[C@@H]4C(=O)N(c5ccccc5)C(=O)[C@@H]4[C@@H]3C[C@@H]2c2ccccc2)cc1	1	.	.	-98	-8
Cc1ccc(S(=O)(=O)Nc2ccc3c(c2)CC(=O)N([C@H](C)CO)C[C@H](C)[C@H](CN(C)S(=O)(=O)c2ccc(C)cc2)O3)cc1	9	.	.	90*[16.7 µM]	-5
Cc1ccc(NC(=S)NCCSc2ccc(Cl)cc2)cc1	4	-1	19	11	15
Cc1ncc(CSc2ccc(Cl)cc2)c(CO)c1O	5	-1	3	3	-1
O=[N+]([O-])c1ccc(C(O)CN2CCN(Cc3ccccc3)CC2)cc1 (stereo not given)	-1	9	-1	3	19
CN(C)S(=O)(=O)c1ccc(C(=O)Nc2nc(-c3cccs3)cs2)cc1	-3	11	10	76*	-10
CCOC(=O)c1sc2nc(-c3ccccc3)ccc2c1N	.	-2	-2	i	76*
O=C(C[C@@H]1C[C@H]2c3cc(NS(=O)(=O)c4ccc(F)cc4)ccc3O[C@H]2[C@H](CO)O1)NCc1ccc(-c2ccccc2)cc1	0	.	6	-171[16.7 µM]	-9
SMILES	ERp5 block	PDI turbidity	FN deposition inh	HIV Env fusion	GSIS activator
O=[N+]([O-])c1ccc(C(O)CN2CCN(C/C=C/c3ccccc3)CC2)cc1 (stereo not given)	2	-3	-12	5	51*
CCOC(=O)c1sc2ncn(/N=C/c3cccnc3)c(=O)c2c1C	.	2	.	.	52*
COC(=O)[C@]12C[C@H](CC(=O)NCc3cccc4ccccc34)C(=O)N(Cc3ccc4c(c3)OCO4)C1=C[C@H](C(C)(C)C)O[C@@H]2C	-4	.	0	56*	-9
Cn1ccnc1SCc1cn2ccccc2n1	.	4	.	.	.
CCc1ccc(-c2cc(C(=O)N/N=C/c3ccco3)[nH]n2)cc1	-1	0	5	4	-5
CCCC(=O)Nc1ccc2c(c1)C(=O)N(C)[C@H]1CC[C@@H](CC(=O)NCc3ccccc3Cl)O[C@@H]1CO2	13	.	.	.	1
COc1ccccc1S(=O)(=O)Cc1ccc(C(=O)N2CCN(c3ccccc3)CC2)o1	.	-2	.	-15	.
COc1ccc(-c2cccc(-c3cc(=O)oc4cc(OC)c(OC)c(OC)c34)c2)cc1	-3	-8	.	50*	0
C/C(=N\NC(=O)c1ccc(Cn2cc([N+](=O)[O-])cn2)o1)c1cccc(NC(=O)c2cccnc2)c1	3	-6	31*	2	.
COc1ccc(CCNC(=O)COC(=O)C2CC2C)cc1OC (stereo not given)	0	-1	0	.	57*
CCc1ccc(OCC(=O)NC(=S)Nc2ccc(C)cc2C)c(Br)c1	.	-5	3	?	41*
O=C(O)CNc1nc(-c2ccccc2)c2cc([N+](=O)[O-])ccc2n1	.	-3	-6	-15	61*
Cc1cc(C(=O)OCC(=O)N2CC(C)OC(C)C2)c2ccccc2n1 (stereo not given)	3	2	.	6	29
Cc1ccc(S(=O)(=O)N2CCN(C(=O)CCc3nc4ccccc4c(=O)[nH]3)CC2)c(C)c1	26*	-4	8	-21	-20
O=C(C[C@@H]1C[C@H]2c3cc(NC(=O)C4CCC4)ccc3O[C@H]2[C@H](CO)O1)NCc1ccc2c(c1)OCO2	-2	.	-9	6[16.7 µM]	3
CCOC(=O)CN(C(=O)CSc1nnnn1C)c1ccccc1	-6	-3	6	71*	-9
COc1cccc(-c2cnc3c(c2)C(=O)N([C@H](C)CO)C[C@@H](C)[C@H](CN(C)Cc2cccnc2)O3)c1	-2	.	4	10[16.7 µM]	9
C[C@H](CO)N1C[C@H](C)[C@H](CN(C)Cc2ccc(Oc3ccccc3)cc2)Oc2c(NC(=O)Nc3ccc4c(c3)OCO4)cccc2C1=O	1	.	22	.	-27

Compound activity (PubChem)
